From PubChem BioAssay
Active and inactive are the calls of the source.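 How the source made its calls, unless noted: active means potentiation averaged over duplicate wells exceeding buffer-only control mean by more than 3 SD; inactive means the rest.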

Experiments:
[1] = nonspecific flux increase, KCNQ1-free cells – parental CHO cells, counter-screen for KCNQ1 potentiator project (AID 493006;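 active means duplicate-averaged activation above buffer control mean plus 5 SD of those controls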;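 on activation: fluorescence ratio of max minus min over baseline after K+ and Tl+ depolarization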); conditions: parental CHO-K1 cells, FluxOR thallium flux, at 10 µM; hits give high values
In short: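 Benchmarks – buffer and R-L3 controls · Assay system – untransfected host CHO-K1 cells with FluxOR thallium dye · Measure – fluorescence change ratio scaled 0% buffer, 100% R-L3 · Technique – kinetic thallium-flux fluorescence · Timing – overnight 37 °C plating, 90 min RT dye, 20 min compound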

[2] = molecular target: Potassium voltage-gated channel subfamily KQT member 1 (Homo sapiens) (UniProt P51787); assay: enhancement of KCNQ1 channel thallium flux – FluxOR thallium flux, CHO cells, duplicates, confirmation (AID 493007); conditions: KCNQ1 cell line, FluxOR thallium flux fluorescence, at 10 µM; hits give high values, % of reference activator effect, buffer zero;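 on outcome: cells depolarized by a potassium plus thallium sulfate stimulus after compound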
In short: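 Material: CHO cells stably expressing the KCNQ1 potassium channel / Times: dye 90 min then compound 20 min, both at room temperature / Detection: kinetic thallium influx fluorescence with FluxOR dye, 10 s baseline, 110 s post-stimulus / Benchmarks: buffer-only wells as 0% and R-L3 activator as 100% / Replicates: each compound tested in duplicate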

[3] = molecular target: Potassium voltage-gated channel subfamily KQT member 2 (Rattus norvegicus) (UniProt O88943); assay: KCNQ2 thallium flux enhancement – KCNQ2-CHO-K1 cells, selectivity assay for KCNQ1 potentiator project (AID 493009;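 active means mean duplicate potentiation above the buffer control mean plus 5 SD of buffer wells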;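 further: assay conditions were tuned for KCNQ1 rather than KCNQ2 modulators; signal is max minus min fluorescence divided by baseline after thallium stimulus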); conditions: FluxOR thallium flux fluorescence, at 10 µM; hits give high values, scaled: buffer 0, activator control 100
[4] = molecular target: Potassium voltage-gated channel subfamily KQT member 1 (Homo sapiens) (UniProt P51787); assay: KCNQ1 activators by electrophysiology – IonWorks patch clamp, KCNQ1-CHO cells, orthogonal assay for KCNQ1 potentiator project, confirmation (AID 493184;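 active means current rise at least 3 SD above the untreated control mean in each of two repeat wells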); conditions: automated patch clamp current, at 10 µM; hits give high values
In short: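 Probe or stimulus: depolarizing pulse to +40 mV from -90 mV; Material: CHO cells carrying KCNQ1; Compound: one dose, 10 µM final; Signal: automated voltage clamp, amphotericin B perforated patch; Read-out basis: percent current increase versus pre-compound level; Buffer or medium: pH 7.4 external bath; Replication: duplicates.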

Chain of Potassium voltage-gated channel subfamily KQT member 2 (Rattus norvegicus) (O88943 whole entry, looked up): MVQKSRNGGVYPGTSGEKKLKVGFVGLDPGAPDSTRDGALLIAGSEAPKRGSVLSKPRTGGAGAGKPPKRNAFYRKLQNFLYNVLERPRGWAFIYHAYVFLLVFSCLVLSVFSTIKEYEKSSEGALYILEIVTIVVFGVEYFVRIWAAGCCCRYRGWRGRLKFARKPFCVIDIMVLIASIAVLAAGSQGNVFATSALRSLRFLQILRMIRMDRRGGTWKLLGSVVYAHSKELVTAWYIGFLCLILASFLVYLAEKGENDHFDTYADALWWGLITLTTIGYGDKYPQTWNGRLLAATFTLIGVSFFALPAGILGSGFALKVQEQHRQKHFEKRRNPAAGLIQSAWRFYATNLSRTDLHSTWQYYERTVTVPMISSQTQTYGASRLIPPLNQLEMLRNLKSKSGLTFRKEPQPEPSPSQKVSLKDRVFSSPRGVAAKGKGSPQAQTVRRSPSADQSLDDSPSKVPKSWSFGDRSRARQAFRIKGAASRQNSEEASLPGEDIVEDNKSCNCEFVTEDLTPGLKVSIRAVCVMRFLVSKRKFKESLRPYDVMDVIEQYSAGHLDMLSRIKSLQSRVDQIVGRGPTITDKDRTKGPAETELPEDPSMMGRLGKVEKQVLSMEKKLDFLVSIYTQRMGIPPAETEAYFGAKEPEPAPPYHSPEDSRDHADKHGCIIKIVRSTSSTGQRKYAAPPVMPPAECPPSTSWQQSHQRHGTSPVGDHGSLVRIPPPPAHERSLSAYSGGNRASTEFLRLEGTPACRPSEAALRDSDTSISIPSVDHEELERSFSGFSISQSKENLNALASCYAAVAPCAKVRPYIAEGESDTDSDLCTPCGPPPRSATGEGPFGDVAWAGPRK
Chain of Potassium voltage-gated channel subfamily KQT member 1 (Homo sapiens) (P51787 whole entry, looked up): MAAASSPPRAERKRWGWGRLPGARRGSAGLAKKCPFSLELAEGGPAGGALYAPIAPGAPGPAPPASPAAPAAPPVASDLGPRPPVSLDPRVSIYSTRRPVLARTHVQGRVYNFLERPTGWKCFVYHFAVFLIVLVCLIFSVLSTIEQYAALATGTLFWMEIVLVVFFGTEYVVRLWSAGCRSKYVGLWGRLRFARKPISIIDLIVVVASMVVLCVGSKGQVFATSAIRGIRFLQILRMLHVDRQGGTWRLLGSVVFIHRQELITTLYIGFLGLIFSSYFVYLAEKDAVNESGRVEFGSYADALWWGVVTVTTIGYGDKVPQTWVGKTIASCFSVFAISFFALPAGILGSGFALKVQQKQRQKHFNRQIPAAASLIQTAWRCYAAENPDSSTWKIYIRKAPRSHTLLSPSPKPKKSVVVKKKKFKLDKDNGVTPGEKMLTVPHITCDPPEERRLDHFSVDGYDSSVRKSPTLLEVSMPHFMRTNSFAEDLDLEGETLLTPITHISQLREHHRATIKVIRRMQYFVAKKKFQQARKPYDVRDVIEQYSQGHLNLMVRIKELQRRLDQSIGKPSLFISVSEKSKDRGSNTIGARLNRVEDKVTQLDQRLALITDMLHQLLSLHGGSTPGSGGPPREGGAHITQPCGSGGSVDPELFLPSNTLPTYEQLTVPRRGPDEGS

| SMILES | activation [1] | potentiation [2] | potentiation [3] | outcome [4] | outcome [1] | outcome [2] | outcome [3] |
| --- | --- | --- | --- | --- | --- | --- | --- |
| COc1ccc(/C=C2/SC(=S)N(NS(=O)(=O)c3ccccc3)C2=O)cc1 | 195% (active) | 84.5% (active) | 180% (active) | inactive | – | – | – |
| CC(C)Cn1c(=S)[nH]c2cc(Cl)ccc21 | 196% (active) | 70.5% (active) | 225% (active) | inactive | – | – | – |
| Cn1c(SCc2ccc(C#N)cc2Cl)nc2ccccc21 | – | – | – | inactive | inactive | inactive | inactive |
| Cc1nonc1NC(=O)OC1CCCCC1 | – | – | – | inactive | inactive | inactive | inactive |
| COc1ccc(C(=O)N2CCC(N3CCN(c4ccccc4)CC3)CC2)cc1 | – | – | – | inactive | inactive | inactive | inactive |
| COc1cc(CNCCN2CCOCC2)ccc1OCc1ccc(Cl)cc1Cl | – | – | – | inactive | inactive | inactive | inactive |
| COc1cccc(C=O)c1OCCCOc1cccc2cccnc12 | – | – | – | inactive | inactive | inactive | inactive |
| COc1cccc(NC(=S)NCCN2CCOCC2)c1 | 156% (active) | 26% (active) | 162% (active) | inactive | – | – | – |
| CCCN(C(=O)c1cn(-c2ccccc2)nc1-c1ccc(OC)cc1)C1CCS(=O)(=O)C1 (stereo not given) | – | – | – | inactive | inactive | inactive | inactive |
| O=C(NC(=S)Nc1nc2ccccc2s1)c1ccco1 | 183% (active) | 31% (active) | 172% (active) | inactive | – | – | – |
| O=C(NC(=S)Nc1ccccc1)c1ccc(Br)o1 | – | 21.5% (active) | 158% (active) | inactive | inactive | – | – |
| O=C(CN(c1ccc(Cl)cc1)S(=O)(=O)c1ccc(Cl)c([N+](=O)[O-])c1)NCCc1ccc(F)cc1 | – | – | – | inactive | inactive | inactive | inactive |
| O=C(NC(=S)Nc1cccc(Cl)c1N1CCCCC1)c1ccco1 | 156% (active) | 148% (active) | 178% (active) | inactive | – | – | – |
| CCCn1cc(NC(=O)c2cc(-c3ccccc3)on2)cn1 | – | 25% (active) | – | inactive | inactive | – | inactive |
| COc1ccc(CNC(=O)C2CC(c3cccc(OC)c3)=NO2)cc1 (stereo not given) | – | – | – | inactive | inactive | inactive | inactive |
| COc1cc(C(=O)NC(=S)NC(C)C)cc(OC)c1OC | – | – | – | inactive | inactive | inactive | inactive |
| CCC(/C=N/NC(=O)C1COc2ccccc2O1)CC (stereo not given) | – | – | – | inactive | inactive | inactive | inactive |
| CC1CCN(c2ccccc2NC(=S)NC(=O)c2cccs2)CC1 | 139% (active) | 54% (active) | – | inactive | – | – | inactive |
| Cc1nn(-c2ccccc2)c2nc(C(Cl)(Cl)Cl)[nH]c(=O)c12 | 145% (active) | – | – | inactive | – | inactive | inactive |
| CCCOc1ccccc1Cn1c(=O)oc2ccc(C)cc21 | – | – | – | inactive | inactive | inactive | inactive |

| SMILES | activation [1] | potentiation [2] | potentiation [3] | outcome [4] | outcome [1] | outcome [2] | outcome [3] |
| --- | --- | --- | --- | --- | --- | --- | --- |
| Oc1ccc(N=Nc2ccc3c(c2)OCCO3)c2ncccc12 | 310% (active) | 116% (active) | 352% (active) | inactive | – | – | – |
| CCOC(=O)c1n[nH]n2c1nc(=S)c1ccccc12 | 260% (active) | 54.5% (active) | 246% (active) | inactive | – | – | – |
| CC1CCCN(c2ccc(C(=O)NCc3ccccc3)cn2)C1 (stereo not given) | 155% (active) | 26% (active) | 152% (active) | inactive | – | – | – |
| O=C(NC(=S)NCCc1ccccc1)c1cccc(Cl)c1 | 182% (active) | 141% (active) | 342% (active) | inactive | – | – | – |
| COC(=O)c1cc2c(ccc3ccccc32)oc1=O | – | – | – | inactive | inactive | inactive | inactive |
| CN1CCN(CC/C=C2/c3ccccc3Sc3ccc(S(=O)(=O)N(C)C)cc32)CC1 | – | – | – | inactive | inactive | inactive | inactive |
| CC(=O)NC(C1C(=O)CC(C)(C)CC1=O)(C(F)(F)F)C(F)(F)F | – | – | – | inactive | inactive | inactive | inactive |
| Cc1cc(=O)oc2cc(OCC3CC(c4ccccc4Cl)=NO3)ccc12 (stereo not given) | 156% (active) | 30.5% (active) | – | inactive | – | – | inactive |
| CCOC(=O)Cc1csc(NC(=S)NC(=O)c2ccc(F)cc2)n1 | – | – | – | inactive | inactive | inactive | inactive |
| O=C(NC(=S)Nc1ccccc1Br)c1ccco1 | – | – | – | inactive | inactive | inactive | inactive |
| Cc1ccc(S(=O)(=O)N2CCN(C(=O)CCC(=O)OCC(=O)Nc3cccc(C#N)c3)CC2)cc1 | – | – | – | inactive | inactive | inactive | inactive |
| O=C(CNc1ccc2c(c1)OCO2)N/N=C\c1cn(Cc2ccccc2)c2ccccc12 | – | – | – | inactive | inactive | inactive | inactive |
| CC(C)c1ccc(OCC(=O)NNC(=S)NC(=O)c2ccco2)c(Br)c1 | 154% (active) | 68.5% (active) | 232% (active) | inactive | – | – | – |
| CCOC(=O)C1=C(O)c2ccccc2C(=O)/C1=C\c1ccc(CC)cc1 | 177% (active) | 114% (active) | 156% (active) | inactive | – | – | – |
| Cc1ccc(C)c(NC(=S)NNC(=O)c2csc3c2CCC(C)C3)c1 (stereo not given) | 242% (active) | 116% (active) | 322% (active) | inactive | – | – | – |
| COC(=O)c1ccc(CNC(=O)c2ccc(COc3ccccc3)cc2)cc1 | – | – | – | inactive | inactive | inactive | inactive |
| Cc1ccc(Cc2cnc(N3C(=N)SC(c4ccccc4)C3=O)s2)cc1 (stereo not given) | – | – | – | inactive | inactive | inactive | inactive |
| CC(=O)SCC(=O)N=c1sc2cc(F)ccc2n1C | – | – | – | inactive | inactive | inactive | inactive |
| CC(=O)c1c(C)[nH]c(-c2ccccc2)nc1=S | 151% (active) | 40% (active) | 178% (active) | inactive | – | – | – |
| Oc1cccc2ccc(Nc3ccccn3)nc12 | – | – | – | inactive | inactive | inactive | inactive |

| SMILES | activation [1] | potentiation [2] | potentiation [3] | outcome [4] | outcome [1] | outcome [2] | outcome [3] |
| --- | --- | --- | --- | --- | --- | --- | --- |
| COc1ccc2nc(N=Nc3ccc(O)c4ccccc34)sc2c1 | 210% (active) | 83.5% (active) | 188% (active) | inactive | – | – | – |
| O=c1c(-c2ccccc2)[n+]([O-])c2ccccc2n1O | – | – | – | inactive | inactive | inactive | inactive |
| S=c1[nH]c2cc(-c3ccccc3)ccc2o1 | 306% (active) | 89.5% (active) | 318% (active) | inactive | – | – | – |
| CC1(C)CC(N2CCOCC2)=CC(=[N+]2CCOCC2)C1 | – | – | – | inactive | inactive | inactive | inactive |
| O=c1sc(N2CCN(c3ccccc3F)CC2)nc2ccsc12 | – | – | – | inactive | inactive | inactive | inactive |
| CC(OC(=O)CC1Sc2ccccc2NC1=O)C(=O)NC1CCCC1 (stereo not given) | – | – | – | inactive | inactive | inactive | inactive |
| COc1cc2c(cc1OC)C(C)N(C(=S)NC(=O)c1ccccc1)CC2 (stereo not given) | 141% (active) | – | – | inactive | – | inactive | inactive |
| O=C(CCc1ccccc1)Nc1nccs1 | – | – | – | inactive | inactive | inactive | inactive |
| CCOC(=O)c1sc(NC(=O)c2ccc(OC(C)=O)cc2)nc1C | – | – | – | inactive | inactive | inactive | inactive |
| C/C(=N\NC(=O)c1cc2ccccc2cc1O)c1ccc(C)o1 | 238% (active) | 114% (active) | 264% (active) | inactive | – | – | – |
| CC(C)(C)c1ccc(C(=O)NC(=S)Nc2nc3c(s2)CCCC3)cc1 | 210% (active) | 91% (active) | 217% (active) | inactive | – | – | – |
| Oc1c(CN2CCN(c3ccccn3)CC2)cc(Cl)c2cccnc12 | 148% (active) | 35% (active) | 172% (active) | inactive | – | – | – |
| COC(=O)c1c(N)sc2c1CCN(c1ncc(C(F)(F)F)cc1Cl)C2 | – | – | 142% (active) | inactive | inactive | inactive | – |
| CC1CCC(n2c(=S)[nH]c3ccccc3c2=O)CC1 (stereo not given) | 234% (active) | 70% (active) | 243% (active) | inactive | – | – | – |
| COc1ccc(Cl)cc1NC(=O)/C=C\C(=O)O | – | – | – | inactive | inactive | inactive | inactive |
| O=C(CCn1c(=O)sc2ccccc21)NCc1ccco1 | – | – | – | inactive | inactive | inactive | inactive |
| COc1ccc(NC(=O)C(=O)NNC(=O)c2cccs2)c(OC)c1 | 246% (active) | 37.5% (active) | 220% (active) | inactive | – | – | – |
| O=C(c1ccccc1)N1CCC(CC2CC(c3ccc(Cl)cc3)=NO2)(C(=O)NCC2CCCCC2)CC1 (stereo not given) | – | – | – | inactive | inactive | inactive | inactive |
| COC(=O)c1ccc(COC(=O)c2ccccn2)cc1 | – | 65% (active) | 157% (active) | inactive | inactive | – | – |
| COc1ccc(/C=N/N=C2/NC(=O)C(c3ccccc3)S2)c(OC)c1 (stereo not given) | – | – | – | inactive | inactive | inactive | inactive |
